Measured values reported in ChEMBL document CHEMBL1153376, “Lipophilic lysine-spermine conjugates are potent polyamine transport inhibitors for use in combination with a polyamine biosynthesis inhibitor” (J Med Chem, 2009).
pIC50, pKi: −log10 of the molar value. Activity calls are given as the source filed them. No cut-off for these calls is given here.

Key:
[1] = target: T1, Ornithine decarboxylase (Homo sapiens) (UniProt P11926); experiment: Inhibition of ornithine decarboxylase activity in human SK-MEL cells at 10 uM after 24 hrs relative to control; assay type: cell-based; design: scale not given: the % may be the effect or the level left
T1 sequence (whole entry): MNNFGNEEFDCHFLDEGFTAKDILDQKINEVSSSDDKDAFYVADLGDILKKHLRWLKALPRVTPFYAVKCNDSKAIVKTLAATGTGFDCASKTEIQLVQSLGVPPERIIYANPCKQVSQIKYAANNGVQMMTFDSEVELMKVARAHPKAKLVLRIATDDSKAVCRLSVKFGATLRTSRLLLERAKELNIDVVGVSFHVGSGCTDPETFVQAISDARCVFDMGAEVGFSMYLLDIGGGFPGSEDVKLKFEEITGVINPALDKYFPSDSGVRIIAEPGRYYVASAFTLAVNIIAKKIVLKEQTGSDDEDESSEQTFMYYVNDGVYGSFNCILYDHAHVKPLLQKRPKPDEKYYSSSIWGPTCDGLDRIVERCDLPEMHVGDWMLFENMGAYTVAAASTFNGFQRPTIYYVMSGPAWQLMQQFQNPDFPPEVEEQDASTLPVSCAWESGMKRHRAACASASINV
Method in brief: (§1)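 SK-Mel human melanoma cells exposed to 10 µM agent alone for 24 h. Enzyme activity (ODC; SSAT) measured and expressed as % of untreated control.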

[2] = target: Diamine acetyltransferase 1 (Homo sapiens) (UniProt P21673); experiment: Inhibition of spermidine/spermine N1-acetyltransferase activity in human SK-MEL cells at 10 uM after 24 hrs relative to control; assay type: cell-based; design: scale not given: the % may be the effect or the level left; method in brief: as §1
MDA-MB-231 [3] = experiment: Cytotoxicity against human MDA-MB-231 cells after 6 days by MTS/PMS dye assay; details: MDA-MB-231, 144 h
MDA-MB-231 [4] = experiment: Inhibition of [2,9-3H]spermidine uptake in human MDA-MB-231 cells after 15 mins by Lineweaver-Burke plot analysis; assay type: functional, cell-based
Method in brief: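 Cells then washed three times in cold PBS and lysed in 0.1% SDS, and lysates scintillation-counted. Four substrate concentrations (0.3–3 µM) and five inhibitor concentrations (0.01–1.0 µM) plus control. Ki from slopes of Lineweaver-Burke plots against inhibitor concentration (Ki = y-intercept/slope).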

Mus musculus [5] = experiment: Antitumor activity against 7,12-dimethylbenz(alpha)anthracene-induced squamous cell carcinoma in FVB/N transgenic mouse model expressing K6/ODC gene assessed as tumor growth inhibition at 0.5 mg/kg, ip administered twice daily after 4 weeks; assay type: functional, organism-based; design: dose 0.5 mg/kg
Mus musculus [6] = species: Mus musculus; experiment: Antitumor activity against 7,12-dimethylbenz(alpha)anthracene-induced squamous cell carcinoma in FVB/N transgenic mouse model expressing K6/ODC gene assessed as tumor growth inhibition after 4 weeks; assay type: functional, organism-based

Diamine acetyltransferase 1 (Homo sapiens), sequence (P21673 whole entry): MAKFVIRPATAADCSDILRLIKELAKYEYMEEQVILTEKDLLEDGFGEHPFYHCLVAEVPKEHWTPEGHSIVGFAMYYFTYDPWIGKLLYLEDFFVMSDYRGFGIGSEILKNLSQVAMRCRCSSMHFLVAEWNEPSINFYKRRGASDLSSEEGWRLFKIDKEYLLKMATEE

SMILES | Activity [1] [%] | Activity [2] [%] | pIC50 (MDA-MB-231 [3]) | pKi (MDA-MB-231 [4]) | Activity (Mus musculus [5]) | Activity (Mus musculus [6])
CCCCCCCC(=O)NCCCC[C@H](N)C(=O)NCCCNCCCCNCCCN | 110 | 40 | – | – | – | –
CCCCCCCCCCCCCCCC(=O)NCCCC[C@@H](N)C(=O)NCCCNCCCCNCCCN [AMXT-1501] | – | – | 4.24 | 7.98 | Active | –
NCCCC(N)(C(=O)O)C(F)F (centres undefined) | – | – | – | – | – | Active
CCCCCCCCCCCCCCCC(=O)NCCCC[C@H](N)C(=O)NCCCNCCCCNCCCN | 46 | 40 | – | 8.12 | – | –
